Laboratory results taken from ChEMBL document CHEMBL1144256, “Potent Kv1.3 inhibitors from correolide-modification of the C18 position” (Bioorg Med Chem Lett, 2005).

Key:
[1] = target: T1, Potassium voltage-gated channel subfamily A member 3 (Homo sapiens, UniProt P22001); experiment: Relative T cell IC50 compared to IC50 for correolide assay; format: functional, cell-based
Procedure, shortened: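 Ratio of correolide IC50 to compound IC50 in the anti-CD3-stimulated human peripheral blood T cell proliferation assay; a larger value means greater potency.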

[2] = target: T1, Potassium voltage-gated channel subfamily A member 3; experiment: Inhibition of voltage-gated potassium channel subunit Kv1.3 in chinese hamster ovary cells; format: functional, cell-based
Procedure, shortened: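 Depolarization-induced ⁸⁶Rb⁺ efflux measured in CHO cells stably transfected with human Kv1.3 channel (Rb_Kv functional assay), with short compound incubation; IC50 reported.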

[3] = target: T1, Potassium voltage-gated channel subfamily A member 3; experiment: Inhibitory activity against voltage-gated potassium channel subunit Kv1.3 of human T cells; format: functional, cell-based, T-cell
[4] = target: T1, Potassium voltage-gated channel subfamily A member 3; experiment: Inhibitory activity against voltage-gated potassium channel subunit Kv1.3; format: functional

T1 sequence (P22001 whole entry): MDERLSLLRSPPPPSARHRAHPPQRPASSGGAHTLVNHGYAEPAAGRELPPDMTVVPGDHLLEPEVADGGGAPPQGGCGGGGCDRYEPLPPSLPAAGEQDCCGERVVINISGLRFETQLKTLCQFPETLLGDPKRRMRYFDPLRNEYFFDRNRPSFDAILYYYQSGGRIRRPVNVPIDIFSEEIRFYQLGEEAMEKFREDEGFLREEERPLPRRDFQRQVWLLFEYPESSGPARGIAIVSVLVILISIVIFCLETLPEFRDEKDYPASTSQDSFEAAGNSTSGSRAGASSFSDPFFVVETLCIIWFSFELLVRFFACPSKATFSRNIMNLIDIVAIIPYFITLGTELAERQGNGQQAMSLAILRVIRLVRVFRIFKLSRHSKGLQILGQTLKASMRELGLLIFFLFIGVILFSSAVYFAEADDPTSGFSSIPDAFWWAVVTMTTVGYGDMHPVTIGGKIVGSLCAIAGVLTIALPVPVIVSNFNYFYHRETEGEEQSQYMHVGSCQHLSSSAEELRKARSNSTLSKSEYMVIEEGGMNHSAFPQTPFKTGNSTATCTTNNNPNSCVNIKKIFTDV

Structure (SMILES)	Ratio [1]	IC50 [2]	IC50 [3]	IC50 [4]
CC(=O)O[C@H]1C2[C@@](C)(CCC3C(O)(CCc4ccccc4O)C(C)=C[C@@H](OC(C)=O)[C@@]32C)C2C=CCOC[C@]2([C@@H](C)OC(C)=O)[C@H]1OC(C)=O (stereo partly drawn)	0.43	26 nM	428 nM	–
CC(=O)O[C@H]1C2[C@@](C)(CCC3C(O)(Cc4ccccc4)C(C)=C[C@@H](OC(C)=O)[C@@]32C)C2C=CCOC[C@]2([C@@H](C)OC(C)=O)[C@H]1OC(C)=O (stereo partly drawn)	–	380 nM	–	–
C=C(CC1(O)C(C)=C[C@@H](OC(C)=O)[C@@]2(C)C1CC[C@]1(C)C2[C@H](OC(C)=O)[C@H](OC(C)=O)[C@@]2([C@@H](C)OC(C)=O)COCC=CC12)c1ccccc1SC (stereo partly drawn)	12.5	14 nM	14.7 nM	–
CC(=O)O[C@H]1C2[C@@](C)(CCC3C(O)(CCCc4ccccc4)C(C)=C[C@@H](OC(C)=O)[C@@]32C)C2C=CCOC[C@]2([C@@H](C)OC(C)=O)[C@H]1OC(C)=O (stereo partly drawn)	–	150 nM	–	–
C=C(CC1(O)C(C)=C[C@@H](OC(C)=O)[C@@]2(C)C1CC[C@]1(C)C2[C@H](OC(C)=O)[C@H](OC(C)=O)[C@@]2([C@@H](C)OC(C)=O)COCC=CC12)c1ccccc1[S+](C)[O-] (stereo in doubt; 35)	–	259 nM	–	–
CCc1ccccc1[C@H](CC)CC1(O)C(C)=C[C@@H](OC(C)=O)[C@@]2(C)C1CC[C@]1(C)C2[C@H](OC(C)=O)[C@H](OC(C)=O)[C@@]2([C@@H](C)OC(C)=O)COCC=CC12 (stereo partly drawn)	–	12 nM	–	–
CC[C@H](CC1(O)C(C)=C[C@@H](OC(C)=O)[C@@]2(C)C1CC[C@]1(C)C2[C@H](OC(C)=O)[C@H](OC(C)=O)[C@@]2([C@@H](C)OC(C)=O)COCC=CC12)c1ccccc1OC (stereo partly drawn)	6.3	28 nM	29.2 nM	–
C=C1C[C@@]2(O)C3CC[C@]4(C)C([C@H](OC(C)=O)[C@H](OC(C)=O)[C@@]5([C@@H](C)OC(C)=O)COC(=O)C=CC45)[C@@]3(C)[C@H](OC(C)=O)[C@H](OC(C)=O)[C@@]2(C)C2(C(=O)OC)O[C@H]12 (stereo partly drawn) [CORRELOID]	–	100 nM	184 nM	–
C=CCCC1(O)C(C)=C[C@@H](OC(C)=O)[C@@]2(C)C1CC[C@]1(C)C2[C@H](OC(C)=O)[C@H](OC(C)=O)[C@@]2([C@@H](C)OC(C)=O)COCC=CC12 (stereo partly drawn)	–	664 nM	–	–
CCOc1ccccc1CCC1(O)C(C)=C[C@@H](OC(C)=O)[C@@]2(C)C1CC[C@]1(C)C2[C@H](OC(C)=O)[C@H](OC(C)=O)[C@@]2([C@@H](C)OC(C)=O)COCC=CC12 (stereo partly drawn)	2.3	34 nM	80 nM	–
COC(=O)C12O[C@@H]1C(=O)CC1(O)C3CC[C@]4(C)C([C@H](OC(C)=O)[C@H](OC(C)=O)[C@@]5([C@@H](C)OC(C)=O)COCC=CC45)[C@@]3(C)[C@H](OC(C)=O)[C@H](OC(C)=O)[C@]12C (stereo partly drawn)	–	–	–	35 nM
COc1ccccc1[C@H](C)C[C@]1(O)C(C)=C[C@@H](OC(C)=O)[C@]2(C)C3[C@H](OC(C)=O)[C@H](OC(C)=O)[C@@]4([C@@H](C)OC(C)=O)COCC=CC4[C@]3(C)CCC21 (stereo partly drawn)	7.2	19 nM	25.6 nM	–
C=CCC1(O)C(C)=C[C@@H](OC(C)=O)[C@@]2(C)C1CC[C@]1(C)C2[C@H](OC(C)=O)[C@H](OC(C)=O)[C@@]2([C@@H](C)OC(C)=O)COCC=CC12 (stereo partly drawn)	–	143 nM	–	–
CC(=O)O[C@H]1C2[C@@](C)(CCC3C(O)(C[C@H](C)c4ccccc4)C(C)=C[C@@H](OC(C)=O)[C@@]32C)C2C=CCOC[C@]2([C@@H](C)OC(C)=O)[C@H]1OC(C)=O (stereo partly drawn)	0.3	120 nM	613 nM	–
CC(=O)O[C@H]1C2[C@@](C)(CCC3C(O)(CCc4ccccc4C)C(C)=C[C@@H](OC(C)=O)[C@@]32C)C2C=CCOC[C@]2([C@@H](C)OC(C)=O)[C@H]1OC(C)=O (stereo partly drawn)	0.95	41 nM	194 nM	–
CC(=O)O[C@H]1C2[C@@](C)(CCC3C(O)(CCc4ccccc4)C(C)=C[C@@H](OC(C)=O)[C@@]32C)C2C=CCOC[C@]2([C@@H](C)OC(C)=O)[C@H]1OC(C)=O (stereo partly drawn)	0.4	26 nM	460 nM	–
CCOc1ccccc1[C@H](C)CC1(O)C(C)=C[C@@H](OC(C)=O)[C@@]2(C)C1CC[C@]1(C)C2[C@H](OC(C)=O)[C@H](OC(C)=O)[C@@]2([C@@H](C)OC(C)=O)COCC=CC12 (stereo partly drawn)	15	37 nM	12.3 nM	–
CC(=O)O[C@H]1C2[C@@](C)(CCC3C(O)(CCCCc4ccccc4)C(C)=C[C@@H](OC(C)=O)[C@@]32C)C2C=CCOC[C@]2([C@@H](C)OC(C)=O)[C@H]1OC(C)=O (stereo partly drawn)	–	270 nM	–	–
COc1ccccc1CCC1(O)C(C)=C[C@@H](OC(C)=O)[C@@]2(C)C1CC[C@]1(C)C2[C@H](OC(C)=O)[C@H](OC(C)=O)[C@@]2([C@@H](C)OC(C)=O)COCC=CC12 (stereo partly drawn)	1.3	14 nM	142 nM	–
C=C(CC1(O)C(C)=C[C@@H](OC(C)=O)[C@@]2(C)C1CC[C@]1(C)C2[C@H](OC(C)=O)[C@H](OC(C)=O)[C@@]2([C@@H](C)OC(C)=O)COCC=CC12)c1ccccc1[S+](C)[O-] (stereo in doubt; 34)	–	145 nM	–	–

Structure (SMILES)	Ratio [1]	IC50 [2]	IC50 [3]	IC50 [4]
COc1ccc(CCC2(O)C(C)=C[C@@H](OC(C)=O)[C@@]3(C)C2CC[C@]2(C)C3[C@H](OC(C)=O)[C@H](OC(C)=O)[C@@]3([C@@H](C)OC(C)=O)COCC=CC23)cc1 (stereo partly drawn)	–	130 nM	–	–
C=CC1(O)C(C)=C[C@@H](OC(C)=O)[C@@]2(C)C1CC[C@]1(C)C2[C@H](OC(C)=O)[C@H](OC(C)=O)[C@@]2([C@@H](C)OC(C)=O)COCC=CC12 (stereo partly drawn)	–	1810 nM	–	–
C=CC[C@H](CC1(O)C(C)=C[C@@H](OC(C)=O)[C@@]2(C)C1CC[C@]1(C)C2[C@H](OC(C)=O)[C@H](OC(C)=O)[C@@]2([C@@H](C)OC(C)=O)COCC=CC12)c1ccccc1OC (stereo partly drawn)	5.6	21 nM	32.9 nM	–
COc1cccc(CCC2(O)C(C)=C[C@@H](OC(C)=O)[C@@]3(C)C2CC[C@]2(C)C3[C@H](OC(C)=O)[C@H](OC(C)=O)[C@@]3([C@@H](C)OC(C)=O)COCC=CC23)c1 (stereo partly drawn)	0.14	24 nM	1310 nM	–
C=C(CC1(O)C(C)=C[C@@H](OC(C)=O)[C@@]2(C)C1CC[C@]1(C)C2[C@H](OC(C)=O)[C@H](OC(C)=O)[C@@]2([C@@H](C)OC(C)=O)COCC=CC12)c1ccccc1S(=O)OC (stereo partly drawn)	–	352 nM	–	–
CC(=O)O[C@H]1C2[C@@](C)(CCC3C(O)(C[C@@H](C)c4ccccc4)C(C)=C[C@@H](OC(C)=O)[C@@]32C)C2C=CCOC[C@]2([C@@H](C)OC(C)=O)[C@H]1OC(C)=O (stereo partly drawn)	1.8	12 nM	102 nM	–
CC(=O)O[C@H]1C2[C@@](C)(CCC3C(=O)C(C)=C[C@@H](OC(C)=O)[C@@]32C)C2C=CCOC[C@]2([C@@H](C)OC(C)=O)[C@H]1OC(C)=O (stereo partly drawn)	–	–	–	5600 nM
C=C(C[C@]1(O)C(C)=C[C@@H](OC(C)=O)[C@]2(C)C3[C@H](OC(C)=O)[C@H](OC(C)=O)[C@@]4([C@@H](C)OC(C)=O)COCC=CC4[C@]3(C)CCC21)c1ccccc1 (stereo partly drawn)	1.4	19 nM	131 nM	–
CC(=O)Oc1ccccc1CCC1(O)C(C)=C[C@@H](OC(C)=O)[C@@]2(C)C1CC[C@]1(C)C2[C@H](OC(C)=O)[C@H](OC(C)=O)[C@@]2([C@@H](C)OC(C)=O)COCC=CC12 (stereo partly drawn)	–	31 nM	–	–
C=C(CC1(O)C(C)=C[C@@H](OC(C)=O)[C@@]2(C)C1CC[C@]1(C)C2[C@H](OC(C)=O)[C@H](OC(C)=O)[C@@]2([C@@H](C)OC(C)=O)COCC=CC12)c1ccccc1CC (stereo partly drawn)	7.2	44 nM	25.5 nM	–
CCc1ccccc1[C@H](C)CC1(O)C(C)=C[C@@H](OC(C)=O)[C@@]2(C)C1CC[C@]1(C)C2[C@H](OC(C)=O)[C@H](OC(C)=O)[C@@]2([C@@H](C)OC(C)=O)COCC=CC12 (stereo partly drawn)	5	28 nM	36.8 nM	–
C=C(CC1(O)C(C)=C[C@@H](OC(C)=O)[C@@]2(C)C1CC[C@]1(C)C2[C@H](OC(C)=O)[C@H](OC(C)=O)[C@@]2([C@@H](C)OC(C)=O)COCC=CC12)c1ccccc1SCC (stereo partly drawn)	5.8	17 nM	31.7 nM	–
C=C(CC1(O)C(C)=C[C@@H](OC(C)=O)[C@@]2(C)C1CC[C@]1(C)C2[C@H](OC(C)=O)[C@H](OC(C)=O)[C@@]2([C@@H](C)OC(C)=O)COCC=CC12)c1ccccc1OC (stereo partly drawn)	3.6	11 nM	51.1 nM	–
CC(=O)O[C@H]1C2[C@@](C)(CCC3C(O)(CC(C)(C)c4ccccc4)C(C)=C[C@@H](OC(C)=O)[C@@]32C)C2C=CCOC[C@]2([C@@H](C)OC(C)=O)[C@H]1OC(C)=O (stereo partly drawn)	1	19 nM	184 nM	–
CC(=O)O[C@H]1C2[C@@](C)(CCC3C(O)(C(C)Cc4ccccc4)C(C)=C[C@@H](OC(C)=O)[C@@]32C)C2C=CCOC[C@]2([C@@H](C)OC(C)=O)[C@H]1OC(C)=O (stereo partly drawn)	–	200 nM	–	–
CC(=O)O[C@H]1C2[C@@](C)(CCC3C(O)(CCC=C(C)C)C(C)=C[C@@H](OC(C)=O)[C@@]32C)C2C=CCOC[C@]2([C@@H](C)OC(C)=O)[C@H]1OC(C)=O (stereo partly drawn)	–	21 nM	–	–
CC(=O)O[C@H]1C2[C@@](C)(CCC3C(O)(c4ccccc4)C(C)=C[C@@H](OC(C)=O)[C@@]32C)C2C=CCOC[C@]2([C@@H](C)OC(C)=O)[C@H]1OC(C)=O (stereo partly drawn)	–	2000 nM	–	–
C=CC[C@H](CC1(O)C(C)=C[C@@H](OC(C)=O)[C@@]2(C)C1CC[C@]1(C)C2[C@H](OC(C)=O)[C@H](OC(C)=O)[C@@]2([C@@H](C)OC(C)=O)COCC=CC12)c1ccccc1CC (stereo partly drawn)	–	48 nM	–	–
CC(=O)O[C@H]1C2[C@@](C)(CCC3C(O)(CCc4ccccc4C(F)(F)F)C(C)=C[C@@H](OC(C)=O)[C@@]32C)C2C=CCOC[C@]2([C@@H](C)OC(C)=O)[C@H]1OC(C)=O (stereo partly drawn)	0.1	87 nM	1840 nM	–
CC(=O)O[C@H]1C2[C@@](C)(CCC3C(O)(CCc4ccccc4F)C(C)=C[C@@H](OC(C)=O)[C@@]32C)C2C=CCOC[C@]2([C@@H](C)OC(C)=O)[C@H]1OC(C)=O (stereo partly drawn)	0.75	74 nM	245 nM	–
